# From ChEMBL document CHEMBL5303300, “EUbOPEN Chemogenomics Library - Multiplex” (2023)
# Values joined by “and” are separate entries in the source; they are usually repeats but may differ in a detail not shown here. Equal values may be shown once.
# What was measured:
# HEK-293T = test: Multiplex assay against HEK293T; type: toxicity, cell-based; details: human, number of replicates 2
# Procedure, shortened: (§1)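 At seeding, live cells were stained with Hoechst33342, BioTracker Green Microtubule Cytoskeleton Dye, MitoTracker Red and Annexin V Alexa Fluor 680. After compound addition they were imaged on a CQ1 microscope at 37°C and 5% CO2, and CellPathfinder machine-learning gating sorted them into Hoechst high-intensity objects or normal cells, with normal cells further split into healthy, pyknosed or fragmented nuclei and pyknosed cells into mitotic or apoptotic. Tubulin, mitochondrial-mass and membrane-permeability phenotypes are given as per cents of cells with healthy nuclei.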
# Fibroblast = test: Multiplex assay against human fibroblast; type: toxicity, cell-based; details: number of replicates 2; procedure, shortened: as §1
# [1] = 24 h, 10 µM, compound concentration 10 uM
# [2] = 48 h, 1 µM, compound concentration 1 uM
# [3] = 48 h, 10 µM, compound concentration 10 uM
# [4] = 12 h, 1 µM, compound concentration 1 uM
# [5] = 12 h, 10 µM, compound concentration 10 uM
# [6] = 24 h, 1 µM, compound concentration 1 uM
smiles,measurement,setting,value
COc1ccccc1-c1cc(Nc2cccc(CS(N)(=O)=O)c2)ncn1,Population Mitochondria Different-Phenotype (%),HEK-293T; [1],20% and 19%
same,Population Mitotic Cells (%),HEK-293T; [1],52% and 60%
same,Population Normal (%),HEK-293T; [1],95% and 94%
same,Population Pyknosed Nuclei (%),HEK-293T; [1],6% and 7%
same,Population Tubulin-Different-Phenotype (%),HEK-293T; [1],69% and 75%
same,Total Cell Count,HEK-293T; [1],861 and 783
same,Population Apoptotic (%),HEK-293T; [2],11% and 13%
same,Population Fragmented Nuclei (%),HEK-293T; [2],11% and 8%
same,Population Healthy Nuclei (%),HEK-293T; [2],85% and 88%
same,Population Hoechst High Intensity Objects (%),HEK-293T; [2],8% and 9%
same,Population Membrane Permeable-Phenotype (%),HEK-293T; [2],5% and 3%
same,Population Mitochondria Different-Phenotype (%),HEK-293T; [2],0%
same,Population Mitotic Cells (%),HEK-293T; [2],88% and 86%
same,Population Normal (%),HEK-293T; [2],91% and 90%
same,Population Pyknosed Nuclei (%),HEK-293T; [2],3%
same,Population Tubulin-Different-Phenotype (%),HEK-293T; [2],15% and 16%
same,Total Cell Count,HEK-293T; [2],2772 and 2160
same,Population Apoptotic (%),HEK-293T; [3],34% and 35%
same,Population Fragmented Nuclei (%),HEK-293T; [3],8% and 5%
same,Population Healthy Nuclei (%),HEK-293T; [3],86% and 90%
same,Population Hoechst High Intensity Objects (%),HEK-293T; [3],6%
same,Population Membrane Permeable-Phenotype (%),HEK-293T; [3],3%
same,Population Mitochondria Different-Phenotype (%),HEK-293T; [3],7% and 8%
same,Population Mitotic Cells (%),HEK-293T; [3],65% and 64%
same,Population Normal (%),HEK-293T; [3],93%
same,Population Pyknosed Nuclei (%),HEK-293T; [3],4% and 3%
same,Population Tubulin-Different-Phenotype (%),HEK-293T; [3],51% and 50%
same,Total Cell Count,HEK-293T; [3],1254 and 1055
same,Population Apoptotic (%),Fibroblast; [4],36% and 33%
same,Population Fragmented Nuclei (%),Fibroblast; [4],4% and 7%
same,Population Healthy Nuclei (%),Fibroblast; [4],78% and 68%
same,Population Hoechst High Intensity Objects (%),Fibroblast; [4],0%
same,Population Membrane Permeable-Phenotype (%),Fibroblast; [4],8% and 2%
same,Population Mitochondria Different-Phenotype (%),Fibroblast; [4],1% and 0%
same,Population Mitotic Cells (%),Fibroblast; [4],63% and 66%
same,Population Normal (%),Fibroblast; [4],100% and 99%
same,Population Pyknosed Nuclei (%),Fibroblast; [4],16% and 24%
same,Population Tubulin-Different-Phenotype (%),Fibroblast; [4],13% and 7%
same,Total Cell Count,Fibroblast; [4],202 and 230
same,Population Apoptotic (%),Fibroblast; [5],46% and 42%
same,Population Fragmented Nuclei (%),Fibroblast; [5],4% and 7%
same,Population Healthy Nuclei (%),Fibroblast; [5],77% and 71%
same,Population Hoechst High Intensity Objects (%),Fibroblast; [5],0%
same,Population Membrane Permeable-Phenotype (%),Fibroblast; [5],7% and 5%
same,Population Mitochondria Different-Phenotype (%),Fibroblast; [5],0% and 1%
same,Population Mitotic Cells (%),Fibroblast; [5],53% and 57%
same,Population Normal (%),Fibroblast; [5],100% and 99%
same,Population Pyknosed Nuclei (%),Fibroblast; [5],17% and 21%
same,Population Tubulin-Different-Phenotype (%),Fibroblast; [5],17% and 19%
same,Total Cell Count,Fibroblast; [5],181 and 214
same,Population Apoptotic (%),Fibroblast; [6],41% and 49%
same,Population Fragmented Nuclei (%),Fibroblast; [6],6% and 10%
same,Population Healthy Nuclei (%),Fibroblast; [6],75% and 64%
same,Population Hoechst High Intensity Objects (%),Fibroblast; [6],0%
same,Population Membrane Permeable-Phenotype (%),Fibroblast; [6],5% and 7%
same,Population Mitochondria Different-Phenotype (%),Fibroblast; [6],2% and 0%
same,Population Mitotic Cells (%),Fibroblast; [6],58% and 50%
same,Population Normal (%),Fibroblast; [6],100% and 99%
same,Population Pyknosed Nuclei (%),Fibroblast; [6],18% and 25%
same,Population Tubulin-Different-Phenotype (%),Fibroblast; [6],15% and 12%
same,Total Cell Count,Fibroblast; [6],194 and 245
same,Population Apoptotic (%),Fibroblast; [1],61% and 55%
same,Population Fragmented Nuclei (%),Fibroblast; [1],10% and 9%
same,Population Healthy Nuclei (%),Fibroblast; [1],76% and 68%
same,Population Hoechst High Intensity Objects (%),Fibroblast; [1],0%
same,Population Membrane Permeable-Phenotype (%),Fibroblast; [1],1%
same,Population Mitochondria Different-Phenotype (%),Fibroblast; [1],3% and 4%
same,Population Mitotic Cells (%),Fibroblast; [1],38% and 44%
same,Population Normal (%),Fibroblast; [1],100%
same,Population Pyknosed Nuclei (%),Fibroblast; [1],12% and 21%
same,Population Tubulin-Different-Phenotype (%),Fibroblast; [1],18% and 15%
same,Total Cell Count,Fibroblast; [1],202 and 214
same,Population Apoptotic (%),Fibroblast; [2],66% and 56%
same,Population Fragmented Nuclei (%),Fibroblast; [2],5% and 14%
same,Population Healthy Nuclei (%),Fibroblast; [2],78% and 67%
same,Population Hoechst High Intensity Objects (%),Fibroblast; [2],0%
same,Population Membrane Permeable-Phenotype (%),Fibroblast; [2],4% and 6%
same,Population Mitochondria Different-Phenotype (%),Fibroblast; [2],0%
same,Population Mitotic Cells (%),Fibroblast; [2],33% and 43%
same,Population Normal (%),Fibroblast; [2],99%
same,Population Pyknosed Nuclei (%),Fibroblast; [2],15% and 18%
same,Population Tubulin-Different-Phenotype (%),Fibroblast; [2],8% and 5%
same,Total Cell Count,Fibroblast; [2],192 and 250
same,Population Apoptotic (%),Fibroblast; [3],78% and 80%
same,Population Fragmented Nuclei (%),Fibroblast; [3],9%
same,Population Healthy Nuclei (%),Fibroblast; [3],83% and 74%
same,Population Hoechst High Intensity Objects (%),Fibroblast; [3],0%
same,Population Membrane Permeable-Phenotype (%),Fibroblast; [3],3% and 9%
same,Population Mitochondria Different-Phenotype (%),Fibroblast; [3],1%
same,Population Mitotic Cells (%),Fibroblast; [3],21% and 20%
same,Population Normal (%),Fibroblast; [3],100%
same,Population Pyknosed Nuclei (%),Fibroblast; [3],6% and 16%
same,Population Tubulin-Different-Phenotype (%),Fibroblast; [3],16% and 26%
same,Total Cell Count,Fibroblast; [3],203 and 209
